Results reported in ChEMBL document CHEMBL1138522, “A novel small-molecule inhibitor of the avian influenza H5N1 virus determined through computational screening against the neuraminidase” (J Med Chem, 2009).
Active and inactive are the calls of the source. The calls are words filed in the database; no cut-off is given here. Residues, ends and D or L forms follow the SMILES beside them. *: point of attachment. Cbz = O=C(OCc1ccccc1)*

How the values were obtained:
[1] = Cytotoxicity against primary human blood macrophages after 48 hrs by MTT assay; format: cell-based; conditions: macrophage
Method in brief: (§1)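 Primary human blood macrophages or MDCK cells were incubated 48 h with DMSO-dissolved compound; viability by MTT assay. DMSO-treated cells served as solvent controls.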

MDCK = experiment: Cytotoxicity against MDCK cells after 48 hrs by MTT assay; format: cell-based, Canis lupus familiaris; conditions: dog; method in brief: as §1
Influenza A virus [2] = experiment: Antiviral activity against Influenza A virus (A/Viet Nam/1203/2004(H5N1)) in MDCK cells assessed as inhibition of viral replication after 48 hrs by hemagglutinination assay; format: functional, organism-based
Influenza A virus [3] = experiment: Antiviral activity against influenza A virus H1N1 A/HK/54/98 in MDCK cells assessed as inhibition of viral replication after 48 hrs by hemagglutinination assay; format: functional, organism-based
Method in brief: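 H1N1 A/HK/54/98 infected MDCK cells at moi 2 for 30 min, then washed once with PBS. Cells were refed with serum-free medium containing TPCK-trypsin plus compound. Supernatant was collected 48 h post-infection and viral titre was read by hemagglutination assay.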

Influenza A virus [4] = experiment: Antiviral activity against Influenza A virus (A/Viet Nam/1203/2004(H5N1)) in MDCK cells assessed as inhibition of viral replication at 100 uM after 18 hrs by transmission electron microscopy; format: functional, organism-based
Influenza A virus [5] = experiment: Antiviral activity against influenza A virus H1N1 A/HK/54/98 in MDCK cells assessed as inhibition of viral replication at 100 uM after 18 hrs by transmission electron microscopy; format: functional, organism-based
Method in brief: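 MDCK cells were infected with H1N1 at moi 2, then treated with compound at 100 µM, with DMSO controls. At 18 h post-infection, cells were fixed in 2.5% glutaraldehyde in 0.1 M cacodylate (pH 7.4), post-fixed in 1% osmium tetroxide, and embedded in epoxy. 100 nm sections were examined by TEM for surface virions.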

Influenza A virus [6] = experiment: Antiviral activity against Influenza A virus (A/Viet Nam/1203/2004(H5N1)) in MDCK cells assessed as inhibition of virus-induced cytopathic effect after 48 hrs by crystal violet staining; format: functional, organism-based
Influenza A virus [7] = experiment: Antiviral activity against influenza A virus H1N1 A/HK/54/98 in MDCK cells assessed as inhibition of virus-induced cytopathic effect after 48 hrs by crystal violet staining; format: functional, organism-based
Method in brief: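 H1N1 A/HK/54/98 infected MDCK cells at moi 2, with compound over a range of concentrations; supernatant taken at 48 h. Serial 2-fold dilutions were adsorbed 1 h onto MDCK cells (2 × 10^4/well), then incubated 4 days in MEM with 1 µg/mL TPCK-trypsin. CPE was read by formaldehyde fixation and crystal violet staining; TCID50 by Reed-Muench. Three independent experiments.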

Mus musculus = experiment: Toxicity in mouse assessed as survival up to 400 mg/kg; format: organism-based; parameters: dose 400 mg/kg; conditions: in vivo
[8] = target: Neuraminidase (Influenza A virus) (UniProt B4URF0); experiment: Inhibition of influenza A virus H1N1 neuraminidase catalytic activity at 100 uM
Method in brief: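 Chemiluminescent NA-Star kit using H1N1 virus (TCID50 2 × 10^7/mL, diluted 5-fold) as enzyme source. Virus was preincubated with compound, in triplicate, 20 min at 37 °C. 1:1000-diluted substrate was then added for 30 min at room temperature, followed by accelerator and an immediate luminescence read.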

Structure (SMILES)	Activity [1]	Activity (MDCK)	Activity (Influenza A virus [2])	Activity (Influenza A virus [3])	Activity (Influenza A virus [4])	Activity (Influenza A virus [5])	Activity (Influenza A virus [6])	Activity (Influenza A virus [7])	Activity (Mus musculus)	Activity [8]
Nc1nc(=O)c2cc(NCc3ccc(C(=O)NC(CCC(=O)O)C(=O)O)cc3)ccc2[nH]1 (centres undefined)	0.9 µM	1.2 µM	inactive	inactive	–	–	–	–	–	–
O=C(O)C(Cc1ccc(O)cc1)c1ccc(C(Cc2ccc(O)cc2)C(=O)O)cc1 (centres undefined)	0.1 µM	–	inactive	inactive	–	–	–	–	–	–
CCOC(=O)C1=C[C@@H](OC(CC)CC)[C@H](NC(C)=O)[C@@H](N)C1	–	–	Active	Active	Active	Active	–	–	–	–
O=C(O)CCCCCNC(=O)OCc1ccccc1	0.9 µM	1.5 µM	inactive	inactive	–	–	–	–	–	–
O=C(/C=C/c1ccc(O)c(O)c1)NCC(=O)NC(Cc1ccccc1)C(=O)O (centres undefined)	1.1 µM	2.2 µM	inactive	inactive	–	–	–	–	–	–
Cc1cccc(OC(=O)Nc2ccc(C(=O)O)c(O)c2)c1	1 µM	2.3 µM	inactive	inactive	–	–	–	–	–	–
C[C@H](NC(=O)OCc1ccccc1)C(=O)N[C@@H](Cc1c[nH]c2ccccc12)C(=O)O (Cbz-Ala-Trp-OH)	0.9 µM	–	inactive	inactive	–	–	–	–	–	–
O=C(O)CCC(=O)CCC(=O)c1ccc2ccccc2c1	1.1 µM	1 µM	inactive	inactive	–	–	–	–	–	–
Cc1ccccc1OC(=O)Nc1ccc(C(=O)O)c(O)c1	0.9 µM	1.7 µM	inactive	inactive	–	–	–	–	–	–
Nc1nc(=O)c2cc(CSc3ccc(C(=O)NC(CCC(=O)O)C(=O)O)cc3)ccc2[nH]1 (centres undefined)	–	–	inactive	inactive	–	–	–	–	–	–
CNC(=N)Nc1ccc(C(=O)O)cc1.O=S(=O)(O)O	0.7 µM	–	inactive	inactive	–	–	–	–	–	–
O=C(O)CCC(=O)NCC1CCCC(CNC(=O)CCC(=O)O)C1 (centres undefined)	0.9 µM	1.3 µM	inactive	inactive	–	–	–	–	–	–
CCOC(=O)CNC(=O)CCC(NS(=O)(=O)c1ccc(C)cc1)C(=O)O (centres undefined)	0.8 µM	–	inactive	inactive	–	–	–	–	–	–
C/C(=C\C(=O)N1c2ccccc2CC1c1c[nH]c2ccccc12)C(=O)O (centres undefined)	1 µM	1.2 µM	inactive	inactive	–	–	–	–	–	–
Nc1nc(O)c2cc(CSc3ccc(C(=O)NC(CCC(=O)O)C(=O)O)cc3)ccc2n1 (centres undefined)	1.1 µM	1.1 µM	–	–	–	–	–	–	–	–
Cc1nc(N)nc(O)c1CCCNc1ccc(/C=C/C(=O)CCl)cc1	1.1 µM	2.2 µM	Active	Active	Active	Active	Dose-dependent effect	Dose-dependent effect	Non-toxic	Active
O=C(O)c1ccccc1C(=O)Nc1cc2c(cc1Br)-c1ccccc1C2=O	10 µM	1.1 µM	inactive	inactive	–	–	–	–	–	–
CC[C@H](C)[C@H](NC(=O)[C@H](C)NC(=O)OCc1ccccc1)C(=O)O (Cbz-Ala-Ile-OH)	1 µM	–	inactive	inactive	–	–	–	–	–	–
Cc1nc(Nc2ccccc2)sc1C(=O)CC(=O)C(=O)NC1C2CC3CC(C2)CC1C3 (centres undefined)	1.1 µM	1.5 µM	inactive	inactive	–	–	–	–	–	–
CCOC(=O)C(O)C(=O)OCc1ccc2ccccc2n1 (centres undefined)	1 µM	1.4 µM	inactive	inactive	–	–	–	–	–	–
O=C(O[C@H](C(=O)O)[C@H](OC(=O)c1ccccc1)C(=O)O)c1ccccc1	1.1 µM	0.7 µM	inactive	inactive	–	–	–	–	–	–
O=C(Nc1ccn(C2CCC(COC(c3ccccc3)(c3ccccc3)c3ccccc3)O2)c(=O)n1)c1ccccc1 (centres undefined)	0.8 µM	–	inactive	inactive	–	–	–	–	–	–
